Compound activity deposited in PubChem by several laboratories.
Hits are enriched below; roughly 1.4% of the tested compounds scored in any of these assays.
HKDC1 inh = inhibitors of human hexokinase HKDC1; Q2TB90; recombinant HKDC1, G6PDH/diaphorase resazurin coupled fluorescence; inhibition, % at 20 µM; actives 0.16% (n = 340,000); AID 493160;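 active = inhibition above about 35% when tested at 20 µM, limit read from the data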;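 note: plate controls were DMSO wells with enzyme for no effect and DMSO wells lacking enzyme for full effect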
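Assay system: in-house recombinant HK5 (HKDC1) enzyme. Input: HKDC1 at 5 µg/mL. Medium: Tris pH 8.0 buffer with MgCl2, Tween-20, BSA, BME. Dosing: single 20 µM dose. Schedule: 90 min reaction incubation at room temperature, dark. Signal: resazurin-to-resorufin fluorescence via G6PDH and diaphorase coupling, 525/613 nm. Controls: DMSO-enzyme wells negative, buffer-substituted wells positive.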
Diaph act CS = activates diaphorase or chemically reduces, flagging diaphorase assay artifacts; AID 1229; actives 0.005% (n = 190,000); activation factor at 20 µM; Diaphorase/resazurin coupled assay, resorufin fluorescence, 16 min; stronger effect = higher value; 1 = vehicle wells, 0 = NADH-free wells;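 active = diaphorase activity raised at least twofold by the compound at 20 µM; inactive = activation factor below 2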
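Test system: Clostridium kluyveri diaphorase, purified enzyme. Buffer or medium: 50 mM HEPES pH 7.4 buffer plus MgCl2 and Tween 20. Also added: 0.114 mM NADH and 0.1 mM resazurin, final amounts. Dosing: compound 20 µM once, DMSO 1%. Schedule: 16 min enzyme reaction, ambient temperature. Detection: fluorescence of resorufin, 544 nm excitation, 590 nm emission.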
Fh CTSL1 inh = cathepsin L1 inhibition, PFM18AAP counter-screen; recombinant F. hepatica cathepsin L1, Z-Leu-Arg-MCA fluorescence; inhibition, % at 5.96 µM; actives 0.49% (n = 300,000);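 active = inhibition above the mean of all tested compounds plus 3 SD, set per screening campaign, cut at about 17% in these data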;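 note: 0% = plate median of test compound wells and 100% = 1 µM Z-Phe-Ala-diazomethylketone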
ATG4B inh = blocks human ATG4B protease cleavage of LC3 substrate; Q9Y4P1; ATG4B cleavage of LC3-PLA2, NBD-HPC fluorescence, 1 h; inhibition, % at 8.33 µM; actives 0.51% (n = 340,000); AID 504462; in the data active = inhibition above about 40%
Target sequence (Q9Y4P1 whole entry, looked up): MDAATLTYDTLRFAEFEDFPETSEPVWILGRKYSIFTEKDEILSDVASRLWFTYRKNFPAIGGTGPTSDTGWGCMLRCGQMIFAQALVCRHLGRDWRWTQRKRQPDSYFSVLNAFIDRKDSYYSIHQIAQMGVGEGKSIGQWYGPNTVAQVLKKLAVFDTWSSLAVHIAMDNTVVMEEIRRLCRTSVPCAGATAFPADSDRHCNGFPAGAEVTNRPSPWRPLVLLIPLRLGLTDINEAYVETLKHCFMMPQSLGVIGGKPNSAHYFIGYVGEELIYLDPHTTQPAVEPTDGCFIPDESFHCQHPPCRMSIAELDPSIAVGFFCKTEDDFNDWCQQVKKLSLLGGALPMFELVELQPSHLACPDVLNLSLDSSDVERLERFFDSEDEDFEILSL
Diaph inh CS = counter-screen for diaphorase-based assays: diaphorase inhibitors and chemical oxidizers. diaphorase resazurin-to-resorufin fluorescence, NADH, 16 min; bacterial (C. kluyveri) enzyme, not human. inhibition, % at 20 µM. actives 0.69% (n = 190,000). AID 1217;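 active = primary screen inhibition at 20 µM above a set limit, cut at about 50% in these data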;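 note: plate controls were DMSO with full reaction for no effect and wells lacking NADH for full effect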
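controls = No-NADH positive control and DMSO neutral control | system = Clostridium kluyveri diaphorase enzyme | timing = reaction incubation of 16 min at room temperature | signal = resorufin fluorescence 544/590 nm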
ATG4B confirm = ATG4B (human) inhibition, single-dose confirmed; shares compounds with ATG4B inh; inhibition, % at 8.33 µM; actives 92% (n = 320); ATG4B protease fluorescent substrate cleavage assay; AID 504757; in the data active = inhibition above about 39%
PLA2 ctr = inhibits human PLA2, flagging false ATG4B inhibitors. shares compounds with ATG4B inh. purified PLA2, NBD-C6-HPC fluorescence, 45 min. inhibition, % at 8.33 µM. actives 66% (n = 1,600). AID 588402; in the data active = inhibition above about 50%
Target sequence (P04054 whole entry, looked up): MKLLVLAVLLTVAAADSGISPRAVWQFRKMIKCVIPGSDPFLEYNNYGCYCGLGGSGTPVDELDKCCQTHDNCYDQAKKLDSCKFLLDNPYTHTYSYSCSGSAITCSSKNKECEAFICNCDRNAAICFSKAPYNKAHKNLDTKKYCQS
Active calls of the source: *; / = no result given.

SMILES	HKDC1 inh	Diaph act CS	Fh CTSL1 inh	ATG4B inh	Diaph inh CS	PLA2 ctr	others
Cc1ccccc1-c1cc(C(=O)NCC2CC2)nn1CC1CC(c2cccc([N+](=O)[O-])c2)=NO1 (stereo not given)	8	/	/	1	/	/
O=S(=O)(c1ccc(SCc2ccc(Cl)cc2)nc1)N1CCCC1	8	/	/	1	/	/
CNC(=O)NC(=O)CSc1nc2sccc2c(=O)n1-c1ccccc1	-4	/	3	-10	/	/
CC(=O)Nc1cccc(NC(=O)CSc2nc3c(=O)n(C)c(=O)n(C)c3n2C)c1	-3	/	-9	-17	/	/
CC(C)Oc1ccc(CN2CCC(n3nccc3NC(=O)C3CC3)CC2)cc1	-5	/	-3	-5	/	/
O=C1C2C3C=CC(C3)C2C(=O)N1/N=C/c1cn(Cc2ccc(F)cc2)c2ccccc12 (stereo not given)	3	0.8	-1	48*	22	70*
Cc1ccc(NC(=S)NCc2ccccc2)cc1[N+](=O)[O-]	0	0.8	0	54*	21	63*
CC(C)CC(=O)N1CCN(c2ccc(NC(=O)c3ccco3)cc2)CC1	6	/	-1	-1	/	/
COc1ccc(NC(=S)N2CCC(NC(=O)c3ccco3)CC2)cc1	-3	/	2	-7	/	/
Cc1ccc(Sc2c([N+](=O)[O-])ncn2C)cc1	2	0.9	1	3	6	/
COC(=O)CCC(=O)OC1(C)C(=O)C2=CN(Cc3ccco3)C(c3ccc(OC)cc3)=CC2=C(Br)C1=O (stereo not given)	/	/	-25	/	/	/
COc1ccccc1/C=N/Nc1cc(C)nc(N2CCOCC2)n1	-1	/	8	-13	/	/
Cc1sc(NC(=O)c2ccccc2)c(C(=O)c2ccccc2)c1C	-18	0.8	0	50*	20	43	ATG4B confirm=73*
Cc1sc2nc(C3CC3)nc(N3CCN(C(=O)c4ccc(F)cc4)CC3)c2c1C	2	/	2	62*	/	78*
Cc1cc(Br)c(OCc2ccc(C(=O)N/N=C3\CC4CC=CC34)cc2)c(Br)c1 (stereo not given)	-3	0.9	0	48*	14	49
CC1CCCCN1C(=O)CN1CCN(S(=O)(=O)c2ccc(Br)cc2Cl)CC1 (stereo not given)	-3	/	/	-37	/	/
O=c1cc(O)c2sc3nc(C(F)(F)F)c4c(c3c2[nH]1)CCCCC4	-1	0.8	6	45*	19	41	ATG4B confirm=59*
O=C(COC(=O)CN1C(=O)C2CCCCC2C1=O)Nc1cc(F)ccc1F (stereo not given)	-1	/	/	5	/	/
CCCOc1cccc(C(=O)N/N=C/c2coc3ccccc3c2=O)c1	9	/	/	43*	/	74*
Cc1ccc(NC(=O)CN2C(=O)S/C(=C\c3ccc(-c4cccc(C(=O)O)c4C)o3)C2=O)cc1	/	0.7	1	/	28	/
CCC1=NN(C(=O)c2cccc([N+](=O)[O-])c2)C(O)(c2ccc(C)cc2)C1 (stereo not given)	-9	/	-7	54*	/	60*
O=C(Nc1cccc(Cl)c1N1CCCC1)c1ccco1	2	/	-1	63*	/	68*
CC1CCN(CC(=O)Nc2ccccc2-c2ccccc2)CC1	8	0.9	-1	45*	11	69*
CCN1CCN(c2ccc(Nc3ccnc4ccccc34)cc2)CC1	-1	/	/	5	/	/
CNC(=O)c1ccc(N(Cc2ccccc2C)S(C)(=O)=O)cc1	-4	1.1	1	1	-9	/
SMILES	HKDC1 inh	Diaph act CS	Fh CTSL1 inh	ATG4B inh	Diaph inh CS	PLA2 ctr	others
COc1ccc(CN2CCN(Cc3ccc4cc(F)ccc4n3)CC2CCO)c(C)c1C (stereo not given)	7	/	-3	-2	/	/
CC1CCC(NC(=O)COC(=O)CCC(=O)c2ccc(Cl)s2)CC1 (stereo not given)	-2	/	-29	-2	/	/
CCOc1cc(C(N)=O)cc(Br)c1OCc1ccccc1	-9	0.9	6	46*	11	60*
CCCCn1c(N)c(N(CC)C(=O)c2ccc(C#N)cc2)c(=O)[nH]c1=O	3	/	6	1	/	/
COc1ccc(C(=O)c2coc(-c3ccccc3C(=O)O)c2C(=O)O)cc1	9	0.9	0	4	8	/
Cc1ccn2c(=O)nc(SCC(=O)N3CCCCC3)nc2c1	0	/	-2	-8	/	/
Cc1occc1C(=O)NNC(=S)NCc1ccc(Cl)cc1	1	1	1	-10	0	/
Cc1ccc(-n2c(-c3ccc(Cl)cc3)c[n+]3c2CCC3)cc1	-5	/	1	4	/	/
COc1ccc(N2CC(C(=O)N/N=C/c3cc([N+](=O)[O-])ccc3O)CC2=O)cc1 (stereo not given)	-7	0.5	2	11	55*	/
Cc1ccc(NC(=O)c2cc(NC(=O)CCC(=O)O)ccc2N2CCCCC2)cc1	-5	1	8	46*	2	49
Cc1ccc(-n2cccc2/C=C2/C(=N)N3C(=NC2=O)SN=C3S(C)(=O)=O)cc1Cl	1	0.5	3	65*	48	52*
COc1ccc(NC(=O)CC(C)c2ccccc2)c([N+](=O)[O-])c1 (stereo not given)	8	0.9	-2	42*	10	1
C=CCN1C(c2ccc(Br)cc2)=CS/C1=C(/C#N)c1nnc(N2CCOCC2)n1-c1ccccc1	-3	0.9	0	61*	14	70*
CCOc1ccc(NS(=O)(=O)c2ccc(C(=O)NCC3(N4CCCCC4)CCCCC3)cc2)cc1	7	/	11	-1	/	/
COc1cccc(CNC(=O)C2CCN(S(=O)(=O)c3ccc4c(c3)CC(C)N4C(=O)C3CC3)CC2)c1 (stereo not given)	-1	/	1	56*	/	58*
CN(C)c1ccc(C=c2c3ccccc3n3c2c2ccccc2[n+]3C)cc1	25	/	/	29	/	/
CCOC(=O)C1=C(c2ccccc2)NC(N)=NC1c1ccc(OCc2ccc(C(=O)OC)cc2)cc1 (stereo not given)	-4	/	0	46*	/	53*
CCCCCCCCCCCCCCCCn1cc[n+](C)c1	3	3.2*	7	48*	-225	38	ATG4B confirm=50*
C=CCN1C(c2cccc(C(F)(F)F)c2)=CS/C1=C(/C#N)c1nnc(N2CCOCC2)n1-c1ccccc1	-2	0.9	2	50*	8	55*
O=C(NC1CCN(Cc2ccccc2)CC1)c1ccccc1OCc1ccccc1	-2	/	0	56*	/	62*
Cc1nc(NC(=O)c2ccccc2)sc1-c1csc(NCc2ccco2)n1	-9	0.8	-2	41*	23	67*
